Data on eleven compounds can be found in publication PMC9933479 (ACS Omega, 2023).

Where two headings read alike, the source gives them in different places.

Common to all, as to assay: MTT assay, cytotoxicity/growth inhibition
Data set [1] has as its system PC-3 (prostate carcinoma). Format: cell-based. The following applies: Homo sapiens; for inhibition at 20 µM: 48 h, read-out: Cytotoxic Activity (% Growth Inhibition). In short, it runs like this: (§1)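 Cells were grown in RPMI (A549, HCT-116, PC-3) or DMEM (MCF-7) with 10% FBS at 37 °C and 5% CO2. Seeding per well was […] and PC-3 8 × 10^4 cells. […] MTT 250 μg/mL, 4 h; DMSO; A570; triplicate; mean ± SE.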

Data set [2] has as its system A549 (lung carcinoma). Format: cell-based, human. Particulars: for IC50 / inhibition at 20 µM: Homo sapiens; for IC50: A549; for inhibition at 20 µM: A549, 48 h. In short, it runs like this: as §1
In data set [3] the test system is HCT-116 (colon carcinoma). Type of data set: cell-based. The following applies: Homo sapiens; for IC50: HCT-116; for inhibition at 20 µM: HCT-116, 48 h, read-out: Cytotoxic Activity (% Growth Inhibition). In short, it runs like this: as §1
The test system of data set [4] is MCF-7 (breast carcinoma). Type of data set: cell-based. Particulars: Homo sapiens; for IC50: MCF7; for inhibition at 20 µM: MCF7, 48 h, read-out: Cytotoxic Activity (% Growth Inhibition). The method, boiled down: as §1
Setting [5] is: read-out: Cytotoxic Activity (% Growth Inhibition), A549, 20 μM concentration, MTT, 48 h.

With `C[C@]1(CO)C2CC=C(COC(=O)c3ccccc3C(F)(F)F)[C@@H](/C=C/C3=CCOC3=O)[C@]2(C)CC[C@H]1O` (stereo partly drawn) [Compound 9n, ((1S,5R,6R,8aR)-6-Hydroxy-5-(hydroxymethyl)-5,8a-dimethyl-1-((E)-2-(2-oxo-2,5-dihydrofuran-3-yl)vinyl)-1,4,4a,5,6,7,8,8a-octahydronaphthalen-2-yl)methyl 2-(Trifluoromethyl)benzoate], the IC50 in data set [1] is 5.7 µM; in data set [2], over 20 µM; in data set [3] it was over 20 µM; in data set [4], over 20 µM. The inhibition at 20 µM in data set [1] turned out to be 72.2 ± 0.41%; in data set [2] (setting [5]), 5.6 ± 0.14%; in data set [3], 44.9 ± 0.78%; in data set [4] it was 18 ± 0.58%.

`C[C@]1(CO)C2CC=C(COC(=O)Cc3ccccc3)[C@@H](/C=C/C3=CCOC3=O)[C@]2(C)CC[C@H]1O` (stereo partly drawn) [Compound 9o, ((1S,5R,6R,8aR)-6-Hydroxy-5-(hydroxymethyl)-5,8a-dimethyl-1-((E)-2-(2-oxo-2,5-dihydrofuran-3-yl)vinyl)-1,4,4a,5,6,7,8,8a-octahydronaphthalen-2-yl)methyl 2-Phenylacetate]: the inhibition at 20 µM was determined as 15 ± 0.72% in data set [1], 43.4 ± 0.19% in data set [2] (read-out: Cytotoxic Activity (% Growth Inhibition)), 0% in data set [3] and 29.2 ± 0.29% in data set [4].

In the case of `C[C@]1(CO)C2CC=C(COC(=O)Cc3ccc(F)cc3)[C@@H](/C=C/C3=CCOC3=O)[C@]2(C)CC[C@H]1O` (stereo partly drawn) [Compound 9p, ((1S,5R,6R,8aR)-6-Hydroxy-5-(hydroxymethyl)-5,8a-dimethyl-1-((E)-2-(2-oxo-2,5-dihydrofuran-3-yl)vinyl)-1,4,4a,5,6,7,8,8a-octahydronaphthalen-2-yl)methyl 2-(4-Fluorophenyl)acetate], the inhibition at 20 µM is 44 ± 0.89% in data set [1], 32.6 ± 0.96% in data set [2] (setting [5]), 27.6 ± 0.31% in data set [3] and 12 ± 0.85% in data set [4].

Turning to `C[C@]1(CO)C2CC=C(COC(=O)Cc3ccc(Cl)cc3)[C@@H](/C=C/C3=CCOC3=O)[C@]2(C)CC[C@H]1O` (stereo partly drawn) [Compound 9q, ((1S,5R,6R,8aR)-6-Hydroxy-5-(hydroxymethyl)-5,8a-dimethyl-1-((E)-2-(2-oxo-2,5-dihydrofuran-3-yl)vinyl)-1,4,4a,5,6,7,8,8a-octahydronaphthalen-2-yl)methyl 2-(4-Chlorophenyl)acetate], the inhibition at 20 µM was 38 ± 0.96% in data set [1], 47.2 ± 0.85% in data set [2] (setting [5]), 19.3 ± 0.97% in data set [3] and 28 ± 0.87% in data set [4].

For `C[C@]1(CO)C2CC=C(COC(=O)Cc3ccc(I)cc3)[C@@H](/C=C/C3=CCOC3=O)[C@]2(C)CC[C@H]1O` (stereo partly drawn) [Compound 9r, ((1S,5R,6R,8aR)-6-Hydroxy-5-(hydroxymethyl)-5,8a-dimethyl-1-((E)-2-(2-oxo-2,5-dihydrofuran-3-yl)vinyl)-1,4,4a,5,6,7,8,8a-octahydronaphthalen-2-yl)methyl 2-(4-Iodophenyl)acetate], the inhibition at 20 µM in data set [1] is 10.6 ± 0.22%; in data set [2] (setting [5]) it was 2.4 ± 0.19%; in data set [3], 27.2 ± 0.48%; in data set [4], 12 ± 0.96%.

Consider `Cc1ccc(CC(=O)OCC2=CCC3[C@](C)(CO)[C@H](O)CC[C@@]3(C)[C@@H]2/C=C/C2=CCOC2=O)cc1` (stereo partly drawn) [Compound 9t, ((1S,5R,6R,8aR)-6-Hydroxy-5-(hydroxymethyl)-5,8a-dimethyl-1-((E)-2-(2-oxo-2,5-dihydrofuran-3-yl)vinyl)-1,4,4a,5,6,7,8,8a-octahydronaphthalen-2-yl)methyl 2-(p-Tolyl)acetate], for which the inhibition at 20 µM in data set [1] came out at 52 ± 0.85%; in data set [2] (setting [5]), 49.7 ± 0.92%; in data set [3], 13.9 ± 0.64%; in data set [4] it was 5.2 ± 0.5%.

Take `COc1cc(CC(=O)OCC2=CCC3[C@](C)(CO)[C@H](O)CC[C@@]3(C)[C@@H]2/C=C/C2=CCOC2=O)cc(OC)c1OC` (stereo partly drawn) [Compound 9u, ((1S,5R,6R,8aR)-6-Hydroxy-5-(hydroxymethyl)-5,8a-dimethyl-1-((E)-2-(2-oxo-2,5-dihydrofuran-3-yl)vinyl)-1,4,4a,5,6,7,8,8a-octahydronaphthalen-2-yl)methyl 2-(3,4,5-Trimethoxyphenyl)acetate]: the inhibition at 20 µM worked out at 48.7 ± 0.96% in data set [1], 32.6 ± 0.38% in data set [2] (setting [5]), 35.9 ± 0.87% in data set [3] and 69 ± 0.58% in data set [4].

As to `C[C@]1(CO)C2CC=C(COC(=O)Cc3ccc(Cl)c(Cl)c3)[C@@H](/C=C/C3=CCOC3=O)[C@]2(C)CC[C@H]1O` (stereo partly drawn) [Compound 9v, ((1S,5R,6R,8aR)-6-Hydroxy-5-(hydroxymethyl)-5,8a-dimethyl-1-((E)-2-(2-oxo-2,5-dihydrofuran-3-yl)vinyl)-1,4,4a,5,6,7,8,8a-octahydronaphthalen-2-yl)methyl 2-(3,4-Dichlorophenyl)acetate], the IC50 in data set [1] is over 20 µM; in data set [2] it was 7.5 µM; in data set [3], over 20 µM; in data set [4], over 20 µM. Besides, the inhibition at 20 µM in data set [1] amounted to 26.5 ± 0.54%; in data set [2] (setting [5]), 72%; in data set [3], 5.7 ± 6.1%; in data set [4], 29 ± 0.78%. In data set [2] (A549, 20 μM concentration, MTT, 48 h, 20 µM), the “Cytotoxic Activity (% Growth Inhibition)” value is recorded as 72.7 ± 0.54%.

Regarding `CCCCCCCC(=O)OCC1=CCC2[C@](C)(CO)[C@H](O)CC[C@@]2(C)[C@@H]1/C=C/C1=CCOC1=O` (stereo partly drawn) [Compound 9w, ((1S,5R,6R,8aR)-6-Hydroxy-5-(hydroxymethyl)-5,8a-dimethyl-1-((E)-2-(2-oxo-2,5-dihydrofuran-3-yl)vinyl)-1,4,4a,5,6,7,8,8a-octahydronaphthalen-2-yl)methyl Octanoate], the inhibition at 20 µM was found to be 67 ± 0.75% in data set [1], 16.8 ± 0.93% in data set [2] (setting [5]), 23.9 ± 0.58% in data set [3] and 25 ± 0.36% in data set [4].

With `CCCCCCCCCC(=O)OCC1=CCC2[C@](C)(CO)[C@H](O)CC[C@@]2(C)[C@@H]1/C=C/C1=CCOC1=O` (stereo partly drawn) [Compound 9x, ((1S,5R,6R,8aR)-6-Hydroxy-5-(hydroxymethyl)-5,8a-dimethyl-1-((E)-2-(2-oxo-2,5-dihydrofuran-3-yl)vinyl)-1,4,4a,5,6,7,8,8a-octahydronaphthalen-2-yl)methyl Decanoate], the inhibition at 20 µM in data set [1] worked out at 24 ± 0.83%; in data set [2] (setting [5]) it was 23.2 ± 0.74%; in data set [3], 2.7 ± 0.51%; in data set [4] it was 46 ± 0.84%.

`CCCCCCCCCCCC(=O)OCC1=CCC2[C@](C)(CO)[C@H](O)CC[C@@]2(C)[C@@H]1/C=C/C1=CCOC1=O` (stereo partly drawn) [Compound 9y, ((1S,5R,6R,8aR)-6-Hydroxy-5-(hydroxymethyl)-5,8a-dimethyl-1-((E)-2-(2-oxo-2,5-dihydrofuran-3-yl)vinyl)-1,4,4a,5,6,7,8,8a-octahydronaphthalen-2-yl)methyl Dodecanoate]: the inhibition at 20 µM in data set [1] stood at 66 ± 0.47%; in data set [2] (setting [5]) it was 1.6 ± 0.98%; in data set [3], 4.6 ± 0.44%; in data set [4], 38 ± 0.18%.

The IC50 is the concentration needed to halve the response being measured. Low readings indicate greater potency, high ones weaker potency.
